Source: the RNAGym collection of RNA variant scans (doi:10.1038/s41586-018-0170-7)

B1: tRNA (parent)
chain: GUUCCGUUGGCGUAAUGGUAACGCGUCUCCCUCCUAAGGAGAAGACUGCGGGUUCGAGUCCCGUACGGAACG

Variants of: B1
Experiment: yeast fitness, log relative to wild type (ln ratio); higher = fitter; tRNA-Arg(CCU), competitive growth, 37 C, 1 M NaCl
Summary of the method: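 Variants were counted by 125 bp paired-end Illumina sequencing after pools of a combinatorial tRNA-Arg(CCU) library, held on a HIS3 centromeric plasmid in BY4742 lacking the chromosomal gene, grew ~6.5 generations (~26.5 h) in SC-HIS 1M NaCl at 37 °C. Each genotype's fitness is the natural log of its generations relative to the wild type's. Generations were OD-scaled log2 output/input frequencies, inverse-variance weighted over replicates.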

Row | Variant | yeast fitness (ln)
1 | G6U C46U A69G A70U | -0.204
2 | G6U C46U A69G A70G | -0.158
3 | C27U C46U A69G | -0.0243
4 | G6U A43C C46U C66U A69G C71U | -0.321
5 | G6U C27U A43C C66U C71U | -0.34
6 | G6U C27U C66U A69G A70G | -0.306
7 | G6U C27U C66U A69G A70U | -0.329
8 | G6U C46U C66U A69G A70G | -0.275
9 | G6U C46U C66U A69G A70U | -0.235
10 | G6U C27U C46U A70U C71U | -0.214
11 | G6U C27U A43C C66A A69G | -0.264
12 | G6U C27U A43C C66U A70G C71U | -0.352
13 | G6U C27U C46U C66U C71U | -0.359
14 | G6U C27U C66U C71U | -0.256
15 | G6U C46U C66U A69G A70U C71U | -0.434
16 | C27U A43C A70U C71U | -0.181
17 | G6U C27U C46U C66A A69G C71U | -0.507
18 | G6U C27U A43C C46U C66U C71U | -0.355
19 | C27U A43C C66A A70G C71U | -0.234
20 | G6U C27U C46U A69G C71U | -0.314
21 | G6U C27U A43C C66U A69G A70G | -0.528
22 | G6U C27U A43C C66U A69G A70U | -0.349
23 | C27U A69G C71U | -0.113
24 | G6U A69G A70U C71U | -0.394

Row | Variant | yeast fitness (ln)
25 | G6U C27U C66A A69G A70U | -0.213
26 | G6U C27U C66A A69G A70G | -0.35
27 | G6U C46U A69G | -0.397
28 | G6U C27U C46U C66U A70G C71U | -0.245
29 | G6U C27U A69G A70G C71U | -0.394
30 | C27U A43C A69G A70G | -0.235
31 | C27U A43C A69G A70U | -0.204
32 | G6U C46U C66U A70U C71U | -0.302
33 | G6U C27U A43C A69G C71U | -0.384
34 | G6U C27U A43C C46U A70G | -0.248
35 | G6U C27U A43C C46U A70U | -0.206
36 | G6U C27U C66U A70U | -0.261
37 | G6U C27U C66U A70G | -0.288
38 | G6U C27U C46U C66U A69G A70U C71U | -0.51
39 | G6U C27U C46U A70G C71U | -0.321
40 | G6U C66U C71U | -0.639
41 | G6U A43C C66A A70U C71U | -0.29
42 | G6U C27U A43C C46U A69G | -0.268
43 | G6U C27U A43C C46U C66A A69G C71U | -0.439
44 | C27U A43C C66U A69G A70U | -0.361
45 | C27U A43C C66U A69G A70G | -0.255
46 | G6U C66A A69G A70U | -0.291
47 | G6U C66A A69G A70G | -0.0205
48 | G6U C46U C66U A69G C71U | -0.594

Row | Variant | yeast fitness (ln)
49 | C27U A43C C46U C66A A70U C71U | -0.301
50 | G6U C27U C46U C66A C71U | -0.0489
51 | G6U C27U C46U A69G A70G C71U | -0.342
52 | G6U C27U C66A | -0.0293
53 | G6U C27U C66U | -0.321
54 | G6U C46U C66A C71U | -0.00198
55 | C27U | -0.0106
56 | G6U C27U A69G A70U | -0.214
57 | G6U C27U A69G A70G | -0.33
58 | G6U A43C C66U A69G A70U C71U | -0.393
59 | G6U C46U | -0.0183
60 | C27U A43C C66U A69G A70G C71U | -0.318
61 | G6U C46U C66U C71U | -0.183
62 | G6U C27U C46U C66A A69G A70G | -0.243
63 | G6U C27U C46U C66A A69G A70U | -0.196
64 | G6U A69G A70G | -0.16
65 | G6U A69G A70U | -0.145
66 | C27U A43C C66A A69G A70G C71U | -0.369
67 | G6U C27U C46U A69G A70G | -0.192
68 | G6U C27U C46U A69G A70U | -0.292
69 | C27U A69G A70U | -0.206
70 | C27U A69G A70G | -0.0809
71 | C27U A43C C66A A70U C71U | -0.347
72 | C27U A43C C46U C66A A69G A70G | -0.0756

Row | Variant | yeast fitness (ln)
73 | C27U A43C C46U C66A A69G A70U | -0.156
74 | C27U A43C C66A A69G A70G | -0.181
75 | C27U A43C C66A A69G A70U | -0.289
76 | G6U C66U A69G A70G | -0.271
77 | G6U C66U A69G A70U | -0.261
78 | G6U C27U A43C C46U A70G C71U | -0.337
79 | C27U A70U C71U | -0.149
80 | G6U C66U A69G A70G C71U | -0.293
81 | G6U C27U C46U C66A A70U | -0.084
82 | G6U C27U C46U C66A A70G | -0.04
83 | G6U C27U A43C C46U C66U A69G A70G C71U | -0.444
84 | G6U C27U A43C C46U C66U A70G C71U | -0.378
85 | G6U C27U A43C A69G A70U | -0.391
86 | G6U C27U A43C A69G A70G | -0.401
87 | G6U C27U C66A C71U | -0.109
88 | C27U A43C C46U A69G A70U C71U | -0.317
89 | C27U A69G A70G C71U | -0.223
90 | G6U C27U C46U C66U A69G C71U | -0.543
91 | C27U A43C C46U C66U A69G A70U | -0.285
92 | C27U A43C C46U C66U A69G A70G | -0.211
93 | G6U C27U C66U A70U C71U | -0.36
94 | G6U C46U C71U | -0.413
95 | G6U A43C C71U | -0.253
96 | G6U C66U A70U C71U | -0.315

Row | Variant | yeast fitness (ln)
97 | G6U C27U A43C C46U C66A C71U | -0.299
98 | G6U C27U C46U C66U A70U C71U | -0.336
99 | G6U C27U A69G A70U C71U | -0.513
100 | G6U C46U C66A A70G C71U | -0.15
101 | G6U C66A A69G | 0.00209
102 | G6U A43C C46U C66U A70U C71U | -0.359
103 | G6U C27U C66A A69G A70U C71U | -0.378
104 | G6U C27U A43C C46U C66A A70G C71U | -0.211
105 | G6U C66U A70G | -0.383
106 | G6U C66U A70U | -0.122
107 | G6U C27U C46U C66U A70G | -0.207
108 | G6U C27U C46U C66U A70U | -0.19
109 | G6U C27U A43C C46U C66A | -0.0176
110 | G6U C27U A43C C46U C66U | -0.271
111 | G6U C27U A43C C66U A69G A70G C71U | -0.473
112 | G6U C66U A70G C71U | -0.168
113 | G6U C27U A43C C66A A70G C71U | -0.217
114 | G6U C27U A43C | -0.197
115 | G6U A43C C66A A69G | -0.0712
116 | G6U C46U A69G A70G C71U | -0.253
117 | C27U A43C C46U C66U A70U C71U | -0.333
118 | C27U A43C C66U A69G | -0.384
119 | C27U A70U | -0.042
120 | C27U A70G | -0.037

Row | Variant | yeast fitness (ln)
121 | G6U C27U A43C C66A A70G | -0.293
122 | G6U C27U A43C C66A A70U | -0.185
123 | C27U C46U A69G A70U | -0.209
124 | C27U C46U A69G A70G | -0.0578
125 | C27U A70G C71U | -0.38
126 | G6U C27U A43C A70U C71U | -0.445
127 | G6U C27U A43C C66U A70U | -0.259
128 | G6U C27U A43C C66U A70G | -0.407
129 | G6U C27U A43C C46U C66A A69G A70U C71U | -0.611
130 | G6U C66A A69G A70U C71U | -0.408
131 | G6U A43C C66A A69G A70U | -0.215
132 | G6U A43C C66A A69G A70G | -0.373
133 | G6U A69G C71U | -0.233
134 | G6U C66A A70U | -0.0008
135 | G6U C66A A70G | -0.0102
136 | C27U A43C C71U | -0.114
137 | G6U C27U A43C C46U A69G A70U | -0.245
138 | G6U C27U A43C C46U A69G A70G | -0.339
139 | C27U A43C A69G C71U | -0.44
140 | G6U C46U A70G C71U | -0.202
141 | G6U A43C C66A A69G C71U | -0.368
142 | C27U A43C C46U A69G A70G | -0.0876
143 | C27U A43C C46U A69G A70U | -0.0621
144 | G6U A43C C66U A69G C71U | -0.394

Row | Variant | yeast fitness (ln)
145 | C27U A43C C66U A70U | -0.147
146 | C27U A43C C66U A70G | -0.227
147 | G6U C27U C66U A69G | -0.276
148 | G6U C46U C66U A69G | -0.376
149 | C27U A43C C46U A69G | -0.0156
150 | G6U C27U A43C C46U A70U C71U | -0.336
151 | C27U A43C A70G C71U | -0.112
152 | G6U C66U A69G A70U C71U | -0.481
153 | G6U A43C C66U A69G A70U | -0.356
154 | G6U A43C C66U A69G A70G | -0.333
155 | G6U C27U C46U C66U A69G A70G C71U | -0.321
156 | G6U A43C C46U C66U A69G A70G C71U | -0.325
157 | C27U A43C C66U A69G C71U | -0.344
158 | G6U C27U A43C C46U C66U A69G C71U | -0.432
159 | C27U A43C C46U C66U A70G | -0.115
160 | C27U A43C C46U C66U A70U | -0.109
161 | G6U C27U A43C C46U C66U A69G A70U C71U | -0.535
162 | G6U C27U A70G C71U | -0.368
163 | G6U C27U A43C C46U C66A A70G | -0.123
164 | G6U C27U A43C C46U C66A A70U | -0.382
165 | G6U C66U | -0.0366
166 | G6U C66A | 0.000896
167 | C27U C46U A69G C71U | -0.0597
